According to ChEMBL document CHEMBL1144684, “Evaluation of a series of naphthamides as potent, orally active vascular endothelial growth factor receptor-2 tyrosine kinase inhibitors” (J Med Chem, 2008):
Active and inactive are the calls of the source. The rule behind the calls is not given here.

Tests used:
Mus musculus [1] = assay: Cmax in mouse at 10 mg/kg, po; format: ADME, organism-based; parameters: dose 10 mg/kg, route oral; conditions: in vivo
Procedure, shortened: (§1)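 Compound given iv and po as single doses; vehicles: mouse iv PEG 400, po OraPlus; dog iv DMSO, po 1% Tween-80/2% HPMC/97% water; cynomolgus iv propylene glycol, po suspension.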

[2] = Mean residence time in cynomolgus monkey at 0.5 mg/kg, iv; format: ADME, organism-based, Macaca fascicularis; parameters: dose 0.5 mg/kg, route intravenous; conditions: in vivo; procedure, shortened: as §1
[3] = Intrinsic clearance in rat liver microsomes at 1 uM; format: ADME, Microsome; conditions: read-out: Stability
Procedure, shortened: (§2)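 Human or rat liver microsomes (0.25 mg protein/mL) with 1 mM NADPH, 2 mM MgCl2 in 50 mM potassium phosphate pH 7.4 at 37 °C; compound 1 µM final. Sampled 0–40 min into acetonitrile, LC-MS/MS; ln % remaining vs time slope gives T1/2; CLint = (0.693/T1/2)/0.25 mg/mL.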

[4] = target: Mast/stem cell growth factor receptor Kit (Homo sapiens) (UniProt P10721); assay: Inhibition of c-Kit
Mast/stem cell growth factor receptor Kit (Homo sapiens), sequence (P10721 whole entry): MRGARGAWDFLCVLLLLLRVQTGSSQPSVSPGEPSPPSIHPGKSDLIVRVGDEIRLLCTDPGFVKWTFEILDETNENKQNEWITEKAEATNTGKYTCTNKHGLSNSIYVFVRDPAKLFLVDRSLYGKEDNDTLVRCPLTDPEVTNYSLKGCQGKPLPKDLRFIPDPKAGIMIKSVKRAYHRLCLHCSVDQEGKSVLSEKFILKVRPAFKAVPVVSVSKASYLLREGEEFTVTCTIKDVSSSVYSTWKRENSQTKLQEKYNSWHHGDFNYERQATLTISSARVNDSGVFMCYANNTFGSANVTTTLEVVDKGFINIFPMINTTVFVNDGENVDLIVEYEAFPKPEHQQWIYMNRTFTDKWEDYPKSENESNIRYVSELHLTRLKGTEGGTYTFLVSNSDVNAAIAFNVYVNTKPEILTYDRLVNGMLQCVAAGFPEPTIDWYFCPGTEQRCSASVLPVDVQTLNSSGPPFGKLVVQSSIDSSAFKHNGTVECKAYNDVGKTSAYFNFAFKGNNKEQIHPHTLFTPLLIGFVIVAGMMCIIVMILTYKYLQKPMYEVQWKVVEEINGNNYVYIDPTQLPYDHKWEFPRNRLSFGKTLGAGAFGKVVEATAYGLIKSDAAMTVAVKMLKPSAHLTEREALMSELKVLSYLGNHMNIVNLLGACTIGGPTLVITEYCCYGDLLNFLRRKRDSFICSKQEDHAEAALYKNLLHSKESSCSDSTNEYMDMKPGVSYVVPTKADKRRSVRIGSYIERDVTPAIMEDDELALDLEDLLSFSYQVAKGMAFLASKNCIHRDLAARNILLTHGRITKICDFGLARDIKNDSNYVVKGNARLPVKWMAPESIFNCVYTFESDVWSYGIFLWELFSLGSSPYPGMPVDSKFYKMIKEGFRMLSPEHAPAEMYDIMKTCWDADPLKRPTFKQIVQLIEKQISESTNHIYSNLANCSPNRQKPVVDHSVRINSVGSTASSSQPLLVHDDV

[5] = target: Platelet-derived growth factor receptor alpha (Homo sapiens) (UniProt P16234); assay: Inhibition of PDGFRalpha
Platelet-derived growth factor receptor alpha (Homo sapiens), sequence (P16234 whole entry): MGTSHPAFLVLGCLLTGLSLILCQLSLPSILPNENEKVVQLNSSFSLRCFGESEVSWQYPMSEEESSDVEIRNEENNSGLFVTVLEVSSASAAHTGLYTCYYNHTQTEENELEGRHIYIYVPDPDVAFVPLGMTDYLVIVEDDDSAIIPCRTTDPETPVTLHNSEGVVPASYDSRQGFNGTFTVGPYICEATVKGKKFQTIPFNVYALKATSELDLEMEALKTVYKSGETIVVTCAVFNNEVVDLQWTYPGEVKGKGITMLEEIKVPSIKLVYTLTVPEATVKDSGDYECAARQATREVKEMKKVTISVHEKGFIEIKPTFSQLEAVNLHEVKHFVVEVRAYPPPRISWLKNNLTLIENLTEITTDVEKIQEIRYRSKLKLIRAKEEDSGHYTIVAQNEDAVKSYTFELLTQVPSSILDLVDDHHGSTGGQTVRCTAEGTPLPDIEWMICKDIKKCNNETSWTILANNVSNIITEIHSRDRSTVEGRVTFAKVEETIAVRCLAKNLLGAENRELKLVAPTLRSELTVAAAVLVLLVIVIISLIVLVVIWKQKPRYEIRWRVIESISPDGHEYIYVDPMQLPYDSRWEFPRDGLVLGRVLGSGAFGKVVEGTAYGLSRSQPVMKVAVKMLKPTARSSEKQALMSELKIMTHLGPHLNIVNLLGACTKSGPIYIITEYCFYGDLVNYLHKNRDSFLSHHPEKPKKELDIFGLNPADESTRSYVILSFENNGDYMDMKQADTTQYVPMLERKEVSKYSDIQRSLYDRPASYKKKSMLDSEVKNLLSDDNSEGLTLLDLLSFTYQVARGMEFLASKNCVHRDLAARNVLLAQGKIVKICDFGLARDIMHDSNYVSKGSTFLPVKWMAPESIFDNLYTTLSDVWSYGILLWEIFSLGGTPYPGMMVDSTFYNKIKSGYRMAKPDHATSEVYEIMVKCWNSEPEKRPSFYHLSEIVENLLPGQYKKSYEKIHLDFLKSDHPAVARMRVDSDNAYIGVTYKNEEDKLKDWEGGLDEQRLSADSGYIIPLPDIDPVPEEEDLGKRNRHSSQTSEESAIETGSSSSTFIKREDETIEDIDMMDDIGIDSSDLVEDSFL

[6] = Aqueous solubility in 0.01 N Hcl; format: physicochemical
[7] = Volume of distribution at steady state in cynomolgus monkey at 0.5 mg/kg, iv; format: ADME, organism-based, Macaca fascicularis; parameters: dose 0.5 mg/kg, route intravenous; conditions: in vivo, read-out: Vdss
Procedure, shortened: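 Intravenous dosing of male/unspecified animals per species; vehicles: mouse 2 mg/kg in Peg 400, dog 0.5 mg/kg in DMSO, cynomolgus monkey 0.5 mg/kg in propylene glycol. Parameters from plasma concentration–time data by noncompartmental analysis.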

[8] = Clearance in mouse at 2 mg/kg, iv; format: ADME, organism-based; parameters: dose 2 mg/kg, route intravenous; conditions: in vivo; procedure, shortened: as §1
[9] = AUC in VEGF-soaked disk implanted in Sprague-Dawley rat; format: ADME, organism-based; conditions: plasma
[10] = Tmax in dog at 0.5 mg/kg, po; format: ADME, organism-based, Canis lupus familiaris; parameters: dose 0.5 mg/kg, route oral; conditions: in vivo
Procedure, shortened: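 Oral suspension dosing; vehicles: mouse 10 mg/kg in OraPlus, dog 0.5 mg/kg in 1% Tween-80/2% HPMC/97% water, cynomolgus monkey 2 mg/kg.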

[11] = Clearance in Sprague-Dawley rat at 0.5 mg/kg, iv; format: ADME, organism-based; parameters: dose 0.5 mg/kg, route intravenous; conditions: in vivo
Procedure, shortened: (§3)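 Male Sprague–Dawley rats dosed iv via femoral vein as DMSO solution (1 or 0.5 mg/kg) or po by gavage as OraPlus suspension (pH 2.0–2.2 with methanesulfonic acid; 10 or 2 mg/kg). Serial jugular blood over 12–24 h; plasma acetonitrile precipitation, LC-MS/MS (MRM) with internal standard; noncompartmental parameters.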

HUVEC = assay: Inhibition of bFGF-induced proliferation of HUVEC; format: functional, cell-based; conditions: Homo sapiens
Procedure, shortened: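 HUVEC seeded at 3000/well in DMEM with 10% FBS, 22 h; 2 h preincubation with serial compound dilutions, then 50 ng/mL VEGF or 20 ng/mL bFGF for 72 h at 37 °C. Freeze–thaw, CyQuant DNA dye read-out; IC50 by four-parameter logistic fit, averaged over ≥2 experiments.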

[12] = AUC (0 to 24 hrs) in human HT29 cell xenografted CD1 nu/nu mouse at 10 mg/kg, po qd; format: ADME, organism-based, HT-29; parameters: time < 24 hr, dose 10 mg/kg, route oral; conditions: in vivo
Liver microsomes [13] = assay: Metabolic stability assessed as covalent binding in presence of NADPH in rat liver microsomes at 10 uM after 1 hr; format: ADME, Microsome
Procedure, shortened: (§4)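 14C-labelled compound at 10 µM with human or rat liver microsomes (1 mg/mL) in 0.1 M potassium phosphate pH 7.4, with or without 1 mM NADPH and 1 mM glutathione, 60 min; quenched with ice-cold acetonitrile. Pellet washed with 80% methanol and ethanol/ether, solubilized, protein by BCA, radioactivity by scintillation counting.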

[14] = Intrinsic clearance in human liver microsomes at 1 uM; format: ADME, Microsome; conditions: read-out: Stability; procedure, shortened: as §2
[15] = target: Macrophage colony-stimulating factor 1 receptor (Homo sapiens) (UniProt P07333); assay: Inhibition of c-fms
Macrophage colony-stimulating factor 1 receptor (Homo sapiens), sequence (P07333 whole entry): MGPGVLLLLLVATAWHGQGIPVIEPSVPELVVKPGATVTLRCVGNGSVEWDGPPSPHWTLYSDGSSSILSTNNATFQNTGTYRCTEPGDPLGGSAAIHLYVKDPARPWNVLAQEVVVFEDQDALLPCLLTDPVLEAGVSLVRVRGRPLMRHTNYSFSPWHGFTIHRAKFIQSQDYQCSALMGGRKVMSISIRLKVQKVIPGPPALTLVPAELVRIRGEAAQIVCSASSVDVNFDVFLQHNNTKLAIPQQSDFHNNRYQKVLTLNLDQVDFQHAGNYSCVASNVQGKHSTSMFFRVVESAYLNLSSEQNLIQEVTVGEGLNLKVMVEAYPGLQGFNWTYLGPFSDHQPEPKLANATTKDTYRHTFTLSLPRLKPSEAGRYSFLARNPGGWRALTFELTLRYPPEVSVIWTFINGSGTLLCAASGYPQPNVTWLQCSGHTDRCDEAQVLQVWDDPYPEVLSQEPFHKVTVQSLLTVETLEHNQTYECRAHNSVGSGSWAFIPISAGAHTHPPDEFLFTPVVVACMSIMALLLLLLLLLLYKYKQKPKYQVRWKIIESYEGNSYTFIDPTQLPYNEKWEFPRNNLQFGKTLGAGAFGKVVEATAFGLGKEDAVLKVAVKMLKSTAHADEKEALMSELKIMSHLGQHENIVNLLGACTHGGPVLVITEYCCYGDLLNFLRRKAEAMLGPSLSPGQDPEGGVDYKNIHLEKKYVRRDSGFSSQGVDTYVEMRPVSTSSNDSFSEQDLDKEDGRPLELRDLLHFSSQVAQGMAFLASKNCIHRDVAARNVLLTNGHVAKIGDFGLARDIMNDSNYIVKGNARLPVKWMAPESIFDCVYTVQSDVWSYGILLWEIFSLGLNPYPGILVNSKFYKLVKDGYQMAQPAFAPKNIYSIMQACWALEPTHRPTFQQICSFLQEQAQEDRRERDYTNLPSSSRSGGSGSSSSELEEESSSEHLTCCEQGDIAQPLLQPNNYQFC

Calu-6 (Homo sapiens) = assay: Antitumor activity in human Calu6 cell xenografted CD1 nu/nu mouse assessed as inhibition of tumor growth at 20 mg/kg, po qd for 14 days; conditions: Calu-6, po, 336 h, read-out: TGI
[16] = Tmax in Sprague-Dawley rat at 2 mg/kg, po; format: ADME, organism-based; parameters: dose 2 mg/kg, route oral; conditions: in vivo
Procedure, shortened: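 Male Sprague–Dawley rats dosed iv at 0.5 mg/kg as DMSO solution or po at 2 mg/kg as suspension in 100% OraPlus. Serial jugular blood, plasma LC-MS/MS quantitation, noncompartmental analysis.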

Aurora kinase B = Aurora kinase B (Homo sapiens, UniProt Q96GD4); assay: Inhibition of Aurora B
Aurora kinase B, sequence (Q96GD4 whole entry): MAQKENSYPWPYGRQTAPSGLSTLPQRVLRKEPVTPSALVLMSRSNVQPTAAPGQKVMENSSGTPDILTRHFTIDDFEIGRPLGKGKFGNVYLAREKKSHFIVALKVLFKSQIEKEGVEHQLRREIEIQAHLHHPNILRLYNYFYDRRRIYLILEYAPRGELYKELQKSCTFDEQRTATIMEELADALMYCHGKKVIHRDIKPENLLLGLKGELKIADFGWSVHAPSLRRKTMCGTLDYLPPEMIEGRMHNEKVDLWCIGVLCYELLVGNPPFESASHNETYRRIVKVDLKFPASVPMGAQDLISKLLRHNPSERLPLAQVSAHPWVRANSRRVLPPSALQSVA

[17] = AUC (0 to 24 hrs) in cynomolgus monkey at 2 mg/kg, po; format: ADME, organism-based, Macaca fascicularis; parameters: time < 24 hr, dose 2 mg/kg, route oral; conditions: plasma; procedure, shortened: as §1
Mus musculus [18] = assay: Inhibition of VEGF-induced vascular permeability in HEK293 cells over expressing mouse recombinant VEGF implanted in CD1 nu/nu mouse assessed as Matrigel plug at 30 mg/kg, po after 6 hrs; format: functional, organism-based; parameters: dose 30 mg/kg
Procedure, shortened: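 HEK293 cells transfected with murine VEGF (or empty vector) were suspended in Matrigel and injected sc into the ventral surface of CD-1 nu/nu mice. At 24 h post-implant, a single oral gavage dose was given as an OraPlus suspension (or vehicle). After 6 h, Evans blue dye was quantified in 1 cm2 of skin over the plug. Plasma was sampled at 6 h; n = 5/group.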

[19] = target: Receptor-type tyrosine-protein kinase FLT3 (Homo sapiens) (UniProt P36888); assay: Inhibition of Flt3
Receptor-type tyrosine-protein kinase FLT3 (Homo sapiens), sequence (P36888 whole entry): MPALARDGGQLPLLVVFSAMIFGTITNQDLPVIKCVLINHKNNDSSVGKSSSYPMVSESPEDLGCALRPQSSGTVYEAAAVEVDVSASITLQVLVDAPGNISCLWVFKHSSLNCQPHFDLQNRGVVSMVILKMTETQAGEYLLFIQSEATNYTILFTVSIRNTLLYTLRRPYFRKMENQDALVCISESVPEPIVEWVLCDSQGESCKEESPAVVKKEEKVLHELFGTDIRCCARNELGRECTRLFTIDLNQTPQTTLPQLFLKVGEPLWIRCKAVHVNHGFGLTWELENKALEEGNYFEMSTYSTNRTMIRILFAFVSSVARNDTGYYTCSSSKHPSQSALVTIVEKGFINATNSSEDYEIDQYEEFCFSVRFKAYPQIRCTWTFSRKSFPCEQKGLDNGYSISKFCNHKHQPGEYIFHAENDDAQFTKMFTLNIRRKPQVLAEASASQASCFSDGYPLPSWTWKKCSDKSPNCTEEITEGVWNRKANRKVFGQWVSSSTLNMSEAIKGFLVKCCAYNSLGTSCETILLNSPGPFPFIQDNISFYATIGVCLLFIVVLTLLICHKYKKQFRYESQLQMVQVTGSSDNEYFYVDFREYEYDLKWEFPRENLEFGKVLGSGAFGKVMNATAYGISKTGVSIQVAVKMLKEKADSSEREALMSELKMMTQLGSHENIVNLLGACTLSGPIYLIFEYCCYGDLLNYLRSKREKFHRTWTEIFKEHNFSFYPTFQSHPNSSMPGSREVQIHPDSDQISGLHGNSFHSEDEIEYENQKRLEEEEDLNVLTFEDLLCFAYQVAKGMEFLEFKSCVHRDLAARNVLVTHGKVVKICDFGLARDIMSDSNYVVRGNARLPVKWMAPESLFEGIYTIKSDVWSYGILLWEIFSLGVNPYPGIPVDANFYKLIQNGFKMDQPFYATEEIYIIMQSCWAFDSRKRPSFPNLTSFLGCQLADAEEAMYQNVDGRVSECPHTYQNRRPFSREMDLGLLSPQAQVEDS

HT-29 [20] = assay: Antitumor activity in human HT29 cells xenografted CD1 nu/nu mouse assessed as inhibition of tumor growth at 3 mg/kg, po qd for 14 days; format: functional; conditions: HT-29, 336 h, read-out: TGI
Procedure, shortened: (§5)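 Female CD-1 nu/nu mice, 4–8 weeks, implanted sc in hind flank with 1 × 10^7 HT29 (DMEM high glucose, 5% FBS) or Calu-6 (RPMI 1640, 10% FBS) cells; treatment began at 13–14 days (~300 mm3). Methanesulfonate salt given po qd in OraPlus for 14 days; caliper volumes twice weekly; n = 10/group; RMANOVA with Scheffé test.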

[21] = AUC (0 to 24 hrs) in mouse at 10 mg/kg, po; format: ADME, organism-based; parameters: time < 24 hr, dose 10 mg/kg, route oral; conditions: plasma; procedure, shortened: as §1
HT-29 [22] = assay: Antitumor activity in human HT29 cell xenografted CD1 nu/nu mouse assessed as inhibition of tumor growth at 10 mg/kg, po qd for 14 days; format: functional; conditions: HT-29, 336 h, read-out: TGI; procedure, shortened: as §5
[23] = target: Tyrosine-protein kinase Lck (Homo sapiens, UniProt P06239); assay: Inhibition of Lck
Tyrosine-protein kinase Lck, sequence (P06239 whole entry): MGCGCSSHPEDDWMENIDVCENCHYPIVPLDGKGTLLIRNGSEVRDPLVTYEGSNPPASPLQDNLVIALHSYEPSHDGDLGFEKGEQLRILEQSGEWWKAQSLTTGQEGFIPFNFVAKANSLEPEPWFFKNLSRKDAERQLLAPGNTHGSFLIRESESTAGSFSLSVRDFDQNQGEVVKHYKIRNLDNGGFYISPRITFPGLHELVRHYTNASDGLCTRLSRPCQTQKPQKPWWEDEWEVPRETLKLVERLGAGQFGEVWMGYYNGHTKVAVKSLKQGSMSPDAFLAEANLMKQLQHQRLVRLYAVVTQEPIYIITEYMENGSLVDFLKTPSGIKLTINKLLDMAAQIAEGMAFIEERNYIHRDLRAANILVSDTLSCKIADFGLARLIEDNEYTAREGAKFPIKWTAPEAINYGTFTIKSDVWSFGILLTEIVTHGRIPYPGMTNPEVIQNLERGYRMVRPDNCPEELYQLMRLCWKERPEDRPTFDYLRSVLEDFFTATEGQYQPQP

[24] = Cmax in dog at 0.5 mg/kg, po; format: ADME, organism-based, Canis lupus familiaris; parameters: dose 0.5 mg/kg, route oral; conditions: in vivo; procedure, shortened: as §1
[25] = Protein binding in cynomolgus monkey plasma; format: ADME, cell-free, Macaca fascicularis; conditions: read-out: PPB (converted)
Liver microsomes [26] = assay: Metabolic stability assessed as covalent binding in presence of NADPH in human liver microsomes at 10 uM after 1 hr; format: ADME, Microsome; procedure, shortened: as §4
[27] = Clearance in dog at 0.5 mg/kg, iv; format: ADME, organism-based, Canis lupus familiaris; parameters: dose 0.5 mg/kg, route intravenous; conditions: in vivo; procedure, shortened: as §1
[28] = Cmax in cynomolgus monkey at 2 mg/kg, po; format: ADME, organism-based, Macaca fascicularis; parameters: dose 2 mg/kg, route oral; conditions: in vivo; procedure, shortened: as §1
[29] = Half life in dog at 0.5 mg/kg, po; format: ADME, organism-based, Canis lupus familiaris; parameters: dose 0.5 mg/kg, route oral; conditions: in vivo; procedure, shortened: as §1
[30] = AUC (0 to infinity) in Sprague-Dawley rat at 2 mg/kg, po; format: ADME, organism-based; parameters: time infinity, dose 2 mg/kg, route oral; conditions: plasma; procedure, shortened: as §3

COc1cc2nccc(Oc3ccc4c(C(N)=O)cccc4c3)c2cc1OC
Cmax (Mus musculus [1]): 890 ng/mL | MRT [2]: 8.6 h | microsomal CLint at 1 µM [3]: 32 µL/min/mg | Activity [4]: Active | Activity [5]: Active | solubility [6]: > 200 µg/mL | Vd [7]: 6.82 L/kg | clearance [8]: 42.4 mL/min/kg | AUC [9]: 0.48 µM·h | Tmax [10]: 0.75 h | clearance [11]: 3.73 mL/min/kg | IC50 (HUVEC): 230 nM | AUC at 24 h [12]: 3.9 µM·h | Stability (Liver microsomes [13]): 39 pmol/mg/h | microsomal CLint at 1 µM [14]: 7 µL/min/mg | Activity [15]: Active | inhibition in vivo at 20 mg/kg (Calu-6 (Homo sapiens)): 85% | Tmax [16]: 1.6 h | IC50 (Aurora kinase B): 220 nM | AUC(0-t) at 24 h [17]: 1360 ng·h/mL | Cp (Mus musculus [18]): 2.3 µM | Activity [19]: inactive | inhibition in vivo at 3 mg/kg (HT-29 [20]): 51% | AUC(0-t) at 24 h [21]: 1500 ng·h/mL | inhibition in vivo at 10 mg/kg (HT-29 [22]): 85% | IC50 [23]: 300 nM | Cmax [24]: 464 ng/mL | fraction unbound [25]: 0.008 | Stability (Liver microsomes [26]): 36 pmol/mg/h | clearance [27]: 1.72 mL/min/kg | Cmax [28]: 1050 ng/mL | half-life [29]: 16 h | AUC(0-inf) [30]: 8450 ng·h/mL
